Activity calls are given as the source filed them.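 The calls were made as follows: active = IC50 at or below 5 µM; inactive = the rest.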
Biological target: Steroidogenic factor 1 (Homo sapiens) (UniProt Q13285)
Experiment: SF-1 inhibitor potency in reporter cells, dose response, selectivity assay for LRH1 inverse agonist project, cell-based, luminescence (AID 488780)
Settings: HEK293T SF-1 5xSFRE luciferase reporter, 20 h; for fold change, <1 = inhibition: at 10 µM (top of the series)
Procedure, shortened: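 Assay system: HEK293T with SF-1 and 5xSFRE luciferase reporter / Doses: 9-point series from 10 µM / Incubation: 24 h bulk transfection before replating, then 20 h compound exposure / Technique: luciferase luminescence / Read-out: IC50 from percent inhibition versus DMSO / Controls: DMSO-treated cells as normalization reference / Replicates: each dose tested in triplicate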

Steroidogenic factor 1 (Homo sapiens), sequence (Q13285 whole entry, looked up): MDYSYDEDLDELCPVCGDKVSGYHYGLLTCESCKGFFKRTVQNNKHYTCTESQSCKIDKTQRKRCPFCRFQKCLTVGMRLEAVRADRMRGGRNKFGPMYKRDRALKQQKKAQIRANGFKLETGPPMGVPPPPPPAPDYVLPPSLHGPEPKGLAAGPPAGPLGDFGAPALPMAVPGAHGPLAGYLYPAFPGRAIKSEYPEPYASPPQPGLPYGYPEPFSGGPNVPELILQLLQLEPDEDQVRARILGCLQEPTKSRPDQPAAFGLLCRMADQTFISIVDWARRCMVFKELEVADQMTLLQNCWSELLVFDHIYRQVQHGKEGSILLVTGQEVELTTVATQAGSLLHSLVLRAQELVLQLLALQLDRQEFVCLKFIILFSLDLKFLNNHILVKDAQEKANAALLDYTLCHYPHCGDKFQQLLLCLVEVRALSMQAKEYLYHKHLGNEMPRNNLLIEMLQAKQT

SMILES | fold change, <1 = inhibition | IC50
O=c1cc(N2CCN(Cc3ccc(Cl)cc3)CC2)[nH]c(=O)n1C1CCCCC1 | inactive | 
C=CCn1c(=O)cc(N2CCN(c3cccc(C(F)(F)F)c3)CC2)[nH]c1=O | inactive | 
O=c1cc(N2CCN(c3cccc(Cl)c3)CC2)[nH]c(=O)n1C1CCCCC1 |  | > 10 µM (inactive)
O=c1cc(N2CCN(c3nc(-c4ccccc4)ns3)CC2)[nH]c(=O)n1C1CCCCC1 | inactive | 
O=c1cc(N2CCN(C3CCCCC3)CC2)[nH]c(=O)n1C1CCCCC1 |  | inactive
O=c1cc(N2CCN(c3cccc(C(F)(F)F)c3)CC2)[nH]c(=O)n1C1CCCCC1 | inactive | 
Cn1c(=O)cc(N2CCN(c3cccc(Cl)c3)CC2)[nH]c1=O | inactive | 
O=c1cc(N2CCN(c3ccccn3)CC2)[nH]c(=O)n1C1CCCCC1 | inactive | 
CCn1c(=O)cc(N2CCN(c3cccc(Cl)c3)CC2)[nH]c1=O | inactive | 
CCn1c(=O)cc(N2CCN(c3cccc(C(F)(F)F)c3)CC2)[nH]c1=O | inactive | 
CC(C)Cn1c(=O)cc(N2CCN(c3cccc(C(F)(F)F)c3)CC2)[nH]c1=O | inactive | 
O=c1cc(N2CCN(c3cccc(Cl)c3Cl)CC2)[nH]c(=O)n1C1CCCCC1 | inactive | 
Cc1cc(C)cc(N2CCN(c3cc(=O)n(C4CCCCC4)c(=O)[nH]3)CC2)c1 | inactive | 
O=c1cc(N2CCN(c3ccccc3)CC2)[nH]c(=O)n1C1CCCCC1 | inactive | 
O=c1cc(N2CCN(c3ccnc4cc(Cl)ccc34)CC2)[nH]c(=O)n1C1CCCCC1 | inactive | 
O=c1cc(N2CCN(c3cccc(Cl)n3)CC2)[nH]c(=O)n1C1CCCCC1 | inactive | 

Source: PubChem BioAssay AID488780 (The Scripps Research Institute Molecular Screening Center, 2010)
